The results in this text go back to ChEMBL document CHEMBL1127290, “1-(2,5-Dimethoxy-4-(trifluoromethyl)phenyl)-2-aminopropane: a potent serotonin 5-HT2A/2C agonist” (J Med Chem, 1994).

Common to all, as to format: functional
Substrate in data set [1]: COc1cc(C(F)(F)F)c(OC)cc1CC(C)N
Nature of the data set: (§1) The maximum responses of [3H]- inositol monophosphate accumulation in cells expressing the 5-hydroxytryptamine 2A receptor.

Substrate in data set [2]: COc1cc(C(F)(F)F)c(OC)cc1CCN
Described as §1.

Substrate in data set [3]: COc1cc(CC(C)N)c(OC)cc1I
The description is as §1.

Substrate in data set [4]: COc1cc(C(F)(F)F)c(OC)cc1CC(C)N
Put plainly: (§2) The maximum responses of [3H]- inositol monophosphate accumulation in cells expressing the 5-hydroxytryptamine 2C receptor. The gist of the method:
(§3)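 A9 cells expressing cloned 5-HT2C receptor, labelled 18 h with 1 μCi/mL [3H]inositol in inositol-free DMEM with dialysed serum. Compounds given 60 min with 10 mM LiCl in Krebs bicarbonate buffer, then [3H]inositol monophosphate accumulation measured. Expressed as % of the 5-HT (10^-5 M) maximum minus control. Vmax by nonlinear regression. Triplicates in three experiments, mean ± SE.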

Substrate in data set [5]: COc1cc(C(F)(F)F)c(OC)cc1CCN
The data set is described as §2. The gist of the method: as §3

Substrate in data set [6]: COc1cc(CC(C)N)c(OC)cc1I
Described as §2. In outline:
as §3

B1: 5-hydroxytryptamine receptor 2A (Mus musculus), P35363 (protein)
chain: MEILCEDNISLSSIPNSLMQLGDDSRLYPNDFNSRDANTSEASNWTIDAENRTNLSCEGYLPPTCLSILHLQEKNWSALLTTVVIILTIAGNILVIMAVSLEKKLQNATNYFLMSLAIADMLLGFLVMPVSMLTILYGYRWPLPSKLCAVWIYLDVLFSTASIMHLCAISLDRYVAIQNPIHHSRFNSRTKAFLKIIAVWTISVGISMPIPVFGLQDDSKVFKEGSCLLADDNFVLIGSFVAFFIPLTIMVITYFLTIKSLQKEATLCVSDLSTRAKLSSFSFLPQSSLSSEKLFQRSIHREPGSYAGRRTMQSISNEQKACKVLGIVFFLFVVMWCPFFITNIMAVICKESCNENVIGALLNVFVWIGYLSSAVNPLVYTLFNKTYRSAFSRYIQCQYKENRKPLQLILVNTIPTLAYKSSQLQVGQKKNSQEDAEPTANDCSMVTLGNQHSEEMCTDNIETVNEKVSCV
Turning to B1, the Vmax was 91 in data set [1], 58 in data set [2] and 94 in data set [3].

B2: 5-hydroxytryptamine receptor 2C (Mus musculus), P34968 (protein)
chain: MVNLGTAVRSLLVHLIGLLVWQFDISISPVAAIVTDTFNSSDGGRLFQFPDGVQNWPALSIVVIIIMTIGGNILVIMAVSMEKKLHNATNYFLMSLAIADMLVGLLVMPLSLLAILYDYVWPLPRYLCPVWISLDVLFSTASIMHLCAISLDRYVAIRNPIEHSRFNSRTKAIMKIAIVWAISIGVSVPIPVIGLRDESKVFVNNTTCVLNDPNFVLIGSFVAFFIPLTIMVITYFLTIYVLRRQTLMLLRGHTEEELRNISLNFLKCCCKKGDEEENAPNPNPDQKPRRKKKEKRPRGTMQAINNEKKASKVLGIVFFVFLIMWCPFFITNILSVLCGKACNQKLMEKLLNVFVWIGYVCSGINPLVYTLFNKIYRRAFSKYLRCDYKPDKKPPVRQIPRVAATALSGRELNVNIYRHTNERVVRKANDTEPGIEMQVENLELPVNPSNVVSERISSV
In the case of B2, the results for the Vmax in data set [4], in data set [5] and in data set [6] were 82, 80 and 82, respectively.
